Experimental data gathered from unrelated publications.
Each line is one published result; the experiments were not run side by side.
Cell line: DU-145
Effect on: cell growth or viability

| Compound | assay | setting | IC50 [µM] |
| --- | --- | --- | --- |
| O=c1ccn(Cc2cn(-c3c4ccccc4nc4ccccc34)nn2)c(=O)[nH]1 | MTT | – | 59.3 |
| CC(C)C(=O)Nc1ccc([N+](=O)[O-])c(C(F)(F)F)c1 | CCK-8 | 48 h | > 50 |
| COc1cc([C@H]2C[C@@H](C)OC(=O)c3cc4ccccn4c32)cc(OC)c1OC (racemic) | resazurin | 72 h | 36.9 |
| O=C(O)/C=C/c1ccc(C(c2c[nH]c3ccccc23)c2c[nH]c3ccccc23)s1 | MTT | 48 h | 90 |
| C[C@@H]1C[C@H](c2ccc(Br)cc2)c2c(cc3ccccn23)C(=O)O1 (racemic) | resazurin | 72 h | 34.4 |
| COC1=CC(=O)N(C(=O)[C@@H](CCC(Cl)(Cl)Cl)NC(=O)C(C)(C)C)[C@@H]1CCC(Cl)(Cl)Cl | resazurin | 72 h | 20 |
| CC(C)C[C@H](NC(=O)[C@H](Cc1ccccc1)NC(=O)c1cnccn1)B(O)O | ATP luminescence | – | 0.017 |
| COc1cccc2c1C(=O)c1c(O)c3c(c(O)c1C2=O)C[C@@](O)(C(=O)CO)C[C@@H]3O[C@H]1C[C@H](N)[C@H](O)[C@H](C)O1 | resazurin | 72 h | 0.095 |
| Cn1cc(C(c2ccc(/C=C/C(=O)O)s2)c2cn(C)c3ccccc23)c2ccccc21 | MTT | 48 h | 46 |
| COc1cc(OC)cc([C@H]2C[C@@H](C)OC(=O)c3cc4ccccn4c32)c1 (racemic) | resazurin | 72 h | 52.4 |
| Cc1ccc(S(=O)(=O)N(C)CC(=O)N(Cc2ccc(C3CCCCC3)cc2)c2ccc(C(=O)O)c(O)c2)cc1 | – | – | 37.2 |
| O=C(O)c1ccc(C(c2c[nH]c3ccccc23)c2c[nH]c3ccccc23)cc1 | MTT | 48 h | > 100 |
| COc1cc(C2Oc3cc([C@H]4Oc5cc(O)cc(O)c5C(=O)[C@@H]4O)ccc3OC2CO)ccc1O (stereo partly shown) | CCK-8 | 72 h | 21.9 |
| Cc1ccc2c(c1)c(C(c1ccc(/C=C/C(=O)O)s1)c1cn(C(C)C)c3ccc(C)cc13)cn2C(C)C | MTT | 48 h | > 100 |
| C[C@@H]1C[C@@H](c2cccc(Cl)c2)c2c(cc3ccccn23)C(=O)O1 (racemic) | resazurin | 72 h | > 100 |
| Oc1ccc(C(c2c[nH]c3ccccc23)c2c[nH]c3ccccc23)cc1 | MTT | 48 h | 48 |
| C[C@@H]1C[C@@H](c2cccc(F)c2)c2c(cc3ccccn23)C(=O)O1 (racemic) | resazurin | 72 h | > 100 |
| c1csc([I+]c2cccs2)c1 | trypan blue | 48 h | ~3.5 |
| Cc1cccc2c(C(c3ccc(/C=C/C(=O)O)s3)c3c[nH]c4c(C)cccc34)c[nH]c12 | MTT | 48 h | 64 |
| CCc1c2c(nc3ccc(OC(=O)N4CCC(N5CCCCC5)CC4)cc13)-c1cc3c(c(=O)n1C2)COC(=O)[C@]3(O)CC | SRB | 72 h | 9.3 |
| Cn1cc(C(c2ccc(C(=O)O)cc2)c2cn(C)c3ccccc23)c2ccccc21 | MTT | 48 h | > 100 |
| COc1cccc2c1C(=O)c1c(O)c3c(c(O)c1C2=O)C[C@@](O)(C(=O)CO)C[C@@H]3O[C@H]1C[C@H](N)[C@H](O)[C@H](C)O1 | WST-1 | 72 h | 0.03 |
